The values that follow come from ChEMBL document CHEMBL4261566, “New application of tiplaxtinin as an effective FtsZ-targeting chemotype for an antimicrobial study” (2017).

Broadly, the MIC90 is an inhibitory concentration at the 90% level, which refers to growth in some studies and to a panel of isolates in others. Read a high MIC90 as lower susceptibility.

The structures appear in SMILES notation. Values after ≈ are worked out from the molar mass of the structure shown. Active and inactive are the calls of the source. The calls are words filed in the database; no cut-off is given here. Where only a bound is given, the exact number is not on record here.

In assay [1] the test system is Staphylococcus aureus. The assay can be described thus: Antibacterial activity against methicillin-resistant Staphylococcus aureus ATCC BAA-41 after 18 hrs by broth microdilution method. Type of assay: functional. The settings on record: ATCC BAA-41, 18 h. A general note: Dilution methods test growth across graded concentrations, often in twofold steps.
In assay [2] the test system is Staphylococcus epidermidis. The assay can be described thus: Antibacterial activity against Staphylococcus epidermidis ATCC 12228 after 18 hrs by broth microdilution method. Type of assay: functional. The following applies: ATCC 12228, 18 h.
The test system of assay [3] is Staphylococcus aureus. As to the kind of experiment: Antibacterial activity against methicillin-resistant Staphylococcus aureus ATCC 33592 after 18 hrs by broth microdilution method. The class given is functional. The settings on record: ATCC 33592, 18 h.
Assay [4] relates to Staphylococcus aureus. As to the kind of experiment: Antibacterial activity against methicillin-resistant Staphylococcus aureus USA300 417 after 18 hrs by broth microdilution method. The settings on record: USA300 417, 18 h. The class given is functional.
A further assay deals with Pseudomonas aeruginosa. The assay can be described thus: Antibacterial activity against Pseudomonas aeruginosa ATCC BAA-2108 after 18 hrs by broth microdilution method. Type of assay: functional. The settings on record: ATCC BAA-2108, 18 h.
Assay [5] deals with Staphylococcus aureus. The assay can be described thus: Antibacterial activity against methicillin-resistant Staphylococcus aureus USA300 2690 after 18 hrs by broth microdilution method. Type of assay: functional. The settings on record: USA300 2690, 18 h.
For assay [6], the system named is Staphylococcus aureus. As to the kind of experiment: Antibacterial activity against Staphylococcus aureus ATCC 29213 after 18 hrs by broth microdilution method. The settings on record: ATCC 29213, 18 h. The class given is functional.
Assay [7] relates to Staphylococcus aureus. As to the kind of experiment: Antibacterial activity against Staphylococcus aureus ATCC 29247 after 18 hrs by broth microdilution method. The following applies: ATCC 29247, 18 h. The class given is functional.
Assay [8] relates to Staphylococcus aureus. The assay can be described thus: Antibacterial activity against methicillin-resistant Staphylococcus aureus ATCC 43300 after 18 hrs by broth microdilution method. Type of assay: functional. The following applies: ATCC 43300, 18 h.
Assay [9] deals with Bacillus subtilis. As to the kind of experiment: Antibacterial activity against Bacillus subtilis 168 after 18 hrs by broth microdilution method. The class given is functional. The following applies: subsp. subtilis str. 168, 18 h.
The subject of a further assay is Escherichia coli. As to the kind of experiment: Antibacterial activity against Escherichia coli ATCC 25922 after 18 hrs by broth microdilution method. The following applies: ATCC 25922, 18 h. Type of assay: functional.
Assay [10] addresses T1, Cell division protein FtsZ (Staphylococcus aureus) (UniProt P0A031).
T1 sequence (whole entry): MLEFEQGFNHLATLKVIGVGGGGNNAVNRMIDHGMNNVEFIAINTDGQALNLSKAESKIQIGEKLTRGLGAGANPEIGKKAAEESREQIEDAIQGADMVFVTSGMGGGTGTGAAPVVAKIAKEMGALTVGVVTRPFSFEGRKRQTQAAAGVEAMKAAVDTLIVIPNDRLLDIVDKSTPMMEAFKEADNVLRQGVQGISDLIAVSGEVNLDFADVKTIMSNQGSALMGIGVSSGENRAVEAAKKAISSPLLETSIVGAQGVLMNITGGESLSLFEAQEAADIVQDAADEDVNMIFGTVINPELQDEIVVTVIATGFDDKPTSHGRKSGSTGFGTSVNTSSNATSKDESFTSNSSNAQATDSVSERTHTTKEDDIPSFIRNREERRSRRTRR
As to the kind of experiment: Induction of recombinant Staphylococcus aureus FtsZ polymerization at 10 ug/ml by 90degree light scattering-based fluorescence spectrometric analysis. The method, boiled down: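 Recombinant S. aureus FtsZ cloned, overexpressed and purified. Polymerization followed over time by 90° light scattering in a thermostatically controlled fluorescence spectrometer, read as absorbance at 600 nm. Profiles recorded with and without compound. Methicillin served as the non-FtsZ-targeting control antibiotic.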

In assay [11] the test system is Staphylococcus aureus. The assay can be described thus: Antibacterial activity against methicillin-resistant Staphylococcus aureus ATCC BAA-1747 after 18 hrs by broth microdilution method. The following applies: ATCC BAA-1747, 18 h. The class given is functional.
In assay [12] the test system is Staphylococcus aureus. As to the kind of experiment: Antibacterial activity against methicillin-resistant Staphylococcus aureus ATCC BAA-1717 after 18 hrs by broth microdilution method. The class given is functional. The settings on record: ATCC BAA-1717, 18 h.
Assay [13] relates to Enterococcus faecium. The assay can be described thus: Antibacterial activity against vancomycin-resistant Enterococcus faecium ATCC 700221 after 18 hrs by broth microdilution method. The class given is functional. The settings on record: ATCC 700221, 18 h.
The subject of assay [14] is Staphylococcus aureus. As to the kind of experiment: Antibacterial activity against methicillin-resistant Staphylococcus aureus ATCC 33591 after 18 hrs by broth microdilution method. The settings on record: ATCC 33591, 18 h. The class given is functional.
The test system of another assay is Enterococcus faecalis. As to the kind of experiment: Antibacterial activity against Enterococcus faecalis ATCC 29212 after 18 hrs by broth microdilution method. Type of assay: functional. The following applies: ATCC 29212, 18 h.
The test system of assay [15] is Staphylococcus aureus. As to the kind of experiment: Antibacterial activity against methicillin-resistant Staphylococcus aureus ATCC BAA-1720 after 18 hrs by broth microdilution method. The settings on record: ATCC BAA-1720, 18 h. The class given is functional.
The subject of assay [16] is Enterococcus faecium. As to the kind of experiment: Antibacterial activity against Enterococcus faecium ATCC 49624 after 18 hrs by broth microdilution method. Type of assay: functional. The settings on record: ATCC 49624, 18 h.
A further assay relates to Klebsiella pneumoniae. The assay can be described thus: Antibacterial activity against Klebsiella pneumoniae ATCC BAA-1144 after 18 hrs by broth microdilution method. The class given is functional. The settings on record: ATCC BAA-1144, 18 h.
The next assay has as its system Bacteria. As to the kind of experiment: Induction of bacterial GFP-fused FtsZ polymerization expressed in Bacillus subtilis 168 assessed as misformation of Z-ring at 2 ug/ml after 4 hrs by fluorescence microscopic method. The method, boiled down:
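B. subtilis 168 carrying a GFP–FtsZ construct was treated with compound or with DMSO as control. Z-ring formation was then examined by fluorescence microscopy.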

Assay [17] relates to Bacillus subtilis. As to the kind of experiment: Bactericidal activity against Bacillus subtilis 168 assessed as reduction in bacterial load at MIC to 4 times MIC after 24 hrs relative to control. The class given is functional, subsp. subtilis str. 168. In outline: (§1)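 Time-kill assay: a growing culture (S. aureus ATCC 29213 or B. subtilis 168) was exposed at time zero to 1×, 2× and 4× the MIC. Viable cell numbers were followed over 24 h, and the log reduction in viable count was recorded.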

The target in assay [18] is T2, Cell division protein FtsZ (Bacillus subtilis (strain 168)) (UniProt P17865).
T2 sequence (whole entry): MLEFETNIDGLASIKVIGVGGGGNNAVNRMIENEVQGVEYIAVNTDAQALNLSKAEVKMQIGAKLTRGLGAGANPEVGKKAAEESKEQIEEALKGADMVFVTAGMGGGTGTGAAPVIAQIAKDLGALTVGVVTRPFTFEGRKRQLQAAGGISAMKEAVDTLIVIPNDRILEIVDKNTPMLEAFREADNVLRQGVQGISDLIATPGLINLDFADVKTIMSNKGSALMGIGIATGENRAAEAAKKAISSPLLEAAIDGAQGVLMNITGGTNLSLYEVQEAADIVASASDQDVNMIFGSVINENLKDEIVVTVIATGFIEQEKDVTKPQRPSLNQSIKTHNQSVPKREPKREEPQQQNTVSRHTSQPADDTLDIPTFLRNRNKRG
The assay can be described thus: Inhibition of cell division function of FtsZ in Bacillus subtilis 168 assessed as increase in cell length at 2 ug/ml after 5 hrs by phase contrast light microscopic method. The settings on record: Bacillus subtilis subsp. subtilis str. 168. In outline:
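B. subtilis 168 cells were grown with or without 2 μg mL–1 compound. Cell morphology, including filamentation, was then examined by microscopy.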

For assay [19], the system named is Staphylococcus aureus. The assay can be described thus: Bactericidal activity against Staphylococcus aureus ATCC 29213 assessed as reduction in bacterial load at MIC to 4 times MIC after 24 hrs relative to control. The class given is functional. In outline: as §1
The target of assay [20] is T1, Cell division protein FtsZ (Staphylococcus aureus). The assay can be described thus: Induction of recombinant Staphylococcus aureus FtsZ polymerization assessed as increase in bundling of protein protofilaments at 4 ug/ml preincubated for 10 mins followed by GTP addition and measured after 15 mins by transmission electron microscopic method.
For assay [21] the target is unchanged. The assay can be described thus: Induction of recombinant Staphylococcus aureus FtsZ polymerization by 90degree light scattering-based fluorescence spectrometric analysis. In outline:
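S. aureus FtsZ was cloned, overexpressed and purified. Polymerization was followed over time by 90° light scattering in a thermostatically controlled fluorescence spectrometer, […] change at 600 nm. Compound was tested at 2 to 8 μg mL–1 against a no-compound profile. Methicillin served as the non-FtsZ-targeting control antibiotic.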

The target is the same in assay [22]. The assay can be described thus: Inhibition of recombinant Staphylococcus aureus FtsZ GTPase activity preincubated for 10 mins followed by GTP addition and measured after 30 mins.
Assay [23] has the same target. As to the kind of experiment: Induction of recombinant Staphylococcus aureus FtsZ polymerization assessed as increase in size of polymers at 4 ug/ml preincubated for 10 mins followed by GTP addition and measured after 15 mins by transmission electron microscopic method.

`COc1cccc(OC)c1C(=O)N[C@@H]1C(=O)N2[C@@H]1SC(C)(C)[C@@H]2C(=O)O` [METHICILLIN]: the MIC90 against Staphylococcus aureus [1] is 1020 µg/mL (≈ 2690 µM); in [2], 0.75 µg/mL (≈ 1.97 µM); against Staphylococcus aureus [3], 512 µg/mL (≈ 1350 µM); against Staphylococcus aureus [4], 512 µg/mL (≈ 1350 µM); against Pseudomonas aeruginosa it was over 256 µg/mL; with Staphylococcus aureus [5], 256 µg/mL (≈ 673 µM). In addition, the MIC90 was under 1 µg/mL in the assay with Staphylococcus aureus [6]; 6 µg/mL (≈ 15.8 µM) with Staphylococcus aureus [7]; 512 µg/mL (≈ 1350 µM) in the assay on Staphylococcus aureus [8]; under 1 µg/mL against Bacillus subtilis [9]; 3 µg/mL (≈ 7.89 µM) with Escherichia coli; 256 µg/mL (≈ 673 µM) against Staphylococcus aureus [11]. Moreover, the MIC90 against Staphylococcus aureus [12] worked out at 512 µg/mL (≈ 1350 µM); with Enterococcus faecium [13] it was 1.5 µg/mL (≈ 3.94 µM); against Staphylococcus aureus [14], 1020 µg/mL (≈ 2690 µM); against Enterococcus faecalis it was 0.75 µg/mL (≈ 1.97 µM); against Staphylococcus aureus [15], 1020 µg/mL (≈ 2690 µM); in the assay on Enterococcus faecium [16] it was 1.5 µg/mL (≈ 3.94 µM). In the assay with Klebsiella pneumoniae, this molecule showed an MIC90 of over 256 µg/mL. Moreover, the result in assay [10] was inactive.
In turn, `CN[C@H](CC(C)C)C(=O)N[C@H]1C(=O)N[C@@H](CC(N)=O)C(=O)N[C@H]2C(=O)N[C@H]3C(=O)N[C@H](C(=O)N[C@H](C(=O)O)c4cc(O)cc(O)c4-c4cc3ccc4O)[C@H](O)c3ccc(c(Cl)c3)Oc3cc2cc(c3O[C@@H]2O[C@H](CO)[C@@H](O)[C@H](O)[C@H]2O[C@H]2C[C@](C)(N)[C@H](O)[C@H](C)O2)Oc2ccc(cc2Cl)[C@H]1O` [VANCOMYCIN] had an MIC90 in the assay with Enterococcus faecium [13] of over 96 µg/mL.
`O=C(O)C(=O)c1cn(Cc2ccccc2)c2ccc(-c3ccc(OC(F)(F)F)cc3)cc12` [TIPLASININ]: the MIC90 in the assay on Staphylococcus aureus [1] was 4 µg/mL (≈ 9.1 µM); in assay [2] it was 2 µg/mL (≈ 4.55 µM); in the assay with Staphylococcus aureus [3], 4 µg/mL (≈ 9.1 µM); with Staphylococcus aureus [4] it was 2 µg/mL (≈ 4.55 µM); against Pseudomonas aeruginosa, over 48 µg/mL; in the assay with Staphylococcus aureus [5], 2 µg/mL (≈ 4.55 µM). Also, the MIC90 against Staphylococcus aureus [6] was 2 µg/mL (≈ 4.55 µM); against Staphylococcus aureus [7], 2 µg/mL (≈ 4.55 µM); against Staphylococcus aureus [8] it was 4 µg/mL (≈ 9.1 µM); with Bacillus subtilis [9] it was 2 µg/mL (≈ 4.55 µM); against Escherichia coli, over 48 µg/mL; against Staphylococcus aureus [11], 4 µg/mL (≈ 9.1 µM). The MIC90 in the assay on Staphylococcus aureus [12], in the assay on Enterococcus faecium [13], in the assay on Staphylococcus aureus [14], with Enterococcus faecalis, against Staphylococcus aureus [15] and against Enterococcus faecium [16] was 4 µg/mL (≈ 9.1 µM) each time. In the assay on Klebsiella pneumoniae, this molecule had an MIC90 of over 48 µg/mL. For the same molecule, the outcome (with Bacteria; in assay [20]; in assay [23]) was Active. Further, the Activity with Bacillus subtilis [17] is over 3 deltalog10CFU/ml; in the assay on Staphylococcus aureus [19] it was over 3 deltalog10CFU/ml; in assay [21], “Dose-dependent effect”. Also, the inhibition result in assay [18] was “Active”. Besides, the inhibition result in assay [22] was “Dose-dependent effect”.
